Measurements taken from ChEMBL document CHEMBL3616416, “Imidazolidine-4-one derivatives in the search for novel chemosensitizers of Staphylococcus aureus MRSA: synthesis, biological evaluation and molecular modeling studies” (Eur J Med Chem, 2015).
Converted amounts (≈) assume the structure as drawn. The source made the active and inactive calls. The calls are words filed in the database; no cut-off is given here.

What was measured:
Staphylococcus aureus [1] = test: Resistance index, ratio of MIC for methicillin-resistant Staphylococcus aureus HEMSA to MIC for Staphylococcus aureus ATCC 25923; assay type: functional
Staphylococcus aureus [2] = test: Antimicrobial activity against methicillin-resistant Staphylococcus aureus HEMSA incubated for 20 hrs by serial dilution broth microplate method; assay type: functional
Outline: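 Broth microdilution MIC per CLSI in Mueller-Hinton broth against clinical isolate MRSA HEMSA 5. Bacterial suspension adjusted to OD 0.5, diluted 1:100 and added to serial two-fold dilutions of test agent. Ampicillin/sulbactam used at 2:1 ratio. Growth read after 20 h at 37 °C.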

Staphylococcus aureus [3] = test: Antimicrobial activity against Staphylococcus aureus ATCC 25923 incubated for 20 hrs by serial dilution broth microplate method; assay type: functional; conditions: ATCC 25923, 20 h
Outline: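 Broth dilution per CLSI in Mueller-Hinton broth, serial two-fold dilutions; compounds alone against reference strain, inoculum from suspension at OD 0.5 diluted 1:100; read after 20 h at 37 °C. MIC taken as lowest concentration inhibiting growth.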

Staphylococcus aureus [4] = test: Potentiation of oxacillin-induced antibacterial activity against Staphylococcus aureus ATCC 25923 assessed as reduction in oxacillin MIC at 0.5 mM incubated for 20 hrs by serial dilution broth microplate method; assay type: functional, organism-based
[5] = molecular target: T1, Methicillin resistance mecR1 protein (Staphylococcus aureus) (UniProt P0A0B1); test: Inhibition of MecR1 in methicillin-resistant Staphylococcus aureus HEMSA assessed as reduction in oxacillin A MIC at 0.5 mM incubated for 20 hrs by serial dilution broth microplate method
T1 sequence (whole entry): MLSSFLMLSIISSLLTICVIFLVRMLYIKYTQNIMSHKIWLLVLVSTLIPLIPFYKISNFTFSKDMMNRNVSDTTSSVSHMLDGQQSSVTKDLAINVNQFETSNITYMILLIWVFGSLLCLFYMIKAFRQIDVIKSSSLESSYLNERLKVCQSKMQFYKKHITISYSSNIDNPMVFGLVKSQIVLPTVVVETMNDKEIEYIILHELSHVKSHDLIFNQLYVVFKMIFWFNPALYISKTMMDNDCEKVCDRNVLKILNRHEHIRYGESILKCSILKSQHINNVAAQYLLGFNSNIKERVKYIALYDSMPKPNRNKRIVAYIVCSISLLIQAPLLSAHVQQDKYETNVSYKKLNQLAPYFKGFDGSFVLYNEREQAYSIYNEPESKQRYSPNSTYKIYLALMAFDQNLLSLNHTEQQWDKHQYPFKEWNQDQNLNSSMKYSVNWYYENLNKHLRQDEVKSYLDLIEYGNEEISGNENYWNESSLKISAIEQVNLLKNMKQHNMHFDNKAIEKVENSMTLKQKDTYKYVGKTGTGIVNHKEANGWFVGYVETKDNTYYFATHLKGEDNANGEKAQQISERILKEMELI
Outline: (§1)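 Chemosensitization in MRSA HEMSA 5 measured by CLSI broth microdilution in Mueller-Hinton broth. Serial two-fold dilutions of antibiotic (oxacillin, cloxacillin, ampicillin/sulbactam 2:1, ciprofloxacin or neomycin) combined with compound at fixed concentration not exceeding ¼ of its own MIC. Inoculum OD 0.5 diluted 1:100. Read after 20 h at 37 °C. Result given as fold reduction of antibiotic MIC.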

Staphylococcus aureus [6] = test: Potentiation of […] antibacterial activity against Staphylococcus aureus ATCC 25923 assessed as reduction in ampicillin and sulbactam MIC MIC incubated for 20 hrs by serial dilution broth microplate method; assay type: functional, organism-based
Staphylococcus aureus [7] = test: Potentiation of neomycin-induced antibacterial activity against Staphylococcus aureus ATCC 25923 assessed as reduction in […] MIC incubated for 20 hrs by serial dilution broth microplate method; assay type: functional, organism-based
[8] = molecular target: T1, Methicillin resistance mecR1 protein (Staphylococcus aureus); test: Inhibition of MecR1 in methicillin-resistant Staphylococcus aureus HEMSA assessed as reduction in neomycin MIC at 0.5 mM incubated for 20 hrs by serial dilution broth microplate method; outline: as §1
Staphylococcus aureus [9] = test: Potentiation of […] antibacterial activity against Staphylococcus aureus ATCC 25923 assessed as reduction in cloxacillin MIC incubated for 20 hrs by serial dilution broth microplate method; assay type: functional, organism-based
[10] = molecular target: T1, Methicillin resistance mecR1 protein (Staphylococcus aureus); test: Inhibition of MecR1 in methicillin-resistant Staphylococcus aureus HEMSA assessed as reduction in ampicillin and sulbactam MIC at 0.5 mM incubated for 20 hrs by serial dilution broth microplate method; outline: as §1
Staphylococcus aureus [11] = test: Potentiation of ciprofloxacin -induced antibacterial activity against Staphylococcus aureus ATCC 25923 assessed as reduction in […] MIC incubated for 20 hrs by serial dilution broth microplate method; assay type: functional, organism-based
[12] = molecular target: T1, Methicillin resistance mecR1 protein (Staphylococcus aureus); test: Inhibition of MecR1 in methicillin-resistant Staphylococcus aureus HEMSA assessed as reduction in cloxacillin MIC at 0.5 mM incubated for 20 hrs by serial dilution broth microplate method; outline: as §1
[13] = molecular target: T1, Methicillin resistance mecR1 protein (Staphylococcus aureus); test: Inhibition of MecR1 in methicillin-resistant Staphylococcus aureus HEMSA assessed as reduction in ciprofloxacin MIC at 0.5 mM incubated for 20 hrs by serial dilution broth microplate method; outline: as §1
[14] = molecular target: T1, Methicillin resistance mecR1 protein (Staphylococcus aureus); test: Inhibition of MecR1 in methicillin-resistant Staphylococcus aureus HEMSA assessed as reduction in oxacillin A MIC at 0.25 mM incubated for 20 hrs by serial dilution broth microplate method; outline: as §1
[15] = molecular target: T1, Methicillin resistance mecR1 protein (Staphylococcus aureus); test: Inhibition of MecR1 in methicillin-resistant Staphylococcus aureus HEMSA assessed as reduction in oxacillin A MIC at 0.125 mM incubated for 20 hrs by serial dilution broth microplate method; outline: as §1
[16] = molecular target: T1, Methicillin resistance mecR1 protein (Staphylococcus aureus); test: Inhibition of MecR1 in methicillin-resistant Staphylococcus aureus HEMSA assessed as reduction in ciprofloxacin MIC at 0.125 mM incubated for 20 hrs by serial dilution broth microplate method; outline: as §1
[17] = molecular target: T1, Methicillin resistance mecR1 protein (Staphylococcus aureus); test: Inhibition of MecR1 in methicillin-resistant Staphylococcus aureus HEMSA assessed as reduction in cloxacillin MIC at 0.125 mM incubated for 20 hrs by serial dilution broth microplate method; outline: as §1
Staphylococcus aureus [18] = test: Potentiation of oxacillin-induced antibacterial activity against Staphylococcus aureus ATCC 25923 assessed as reduction in oxacillin MIC at 0.0625 mM incubated for 20 hrs by serial dilution broth microplate method; assay type: functional
[19] = molecular target: T1, Methicillin resistance mecR1 protein (Staphylococcus aureus); test: Inhibition of MecR1 in methicillin-resistant Staphylococcus aureus HEMSA assessed as reduction in ampicillin and sulbactam MIC at 0.125 mM incubated for 20 hrs by serial dilution broth microplate method; outline: as §1
[20] = molecular target: T1, Methicillin resistance mecR1 protein (Staphylococcus aureus); test: Inhibition of MecR1 in methicillin-resistant Staphylococcus aureus HEMSA assessed as reduction in neomycin MIC at 0.125 mM incubated for 20 hrs by serial dilution broth microplate method; outline: as §1

## NC[C@@H]1O[C@H](O[C@H]2[C@@H](O)[C@H](O[C@@H]3[C@@H](O)[C@H](N)C[C@H](N)[C@H]3O[C@H]3O[C@H](CN)[C@@H](O)[C@H](O)[C@H]3N)O[C@@H]2CO)[C@H](N)[C@@H](O)[C@@H]1O [FRAMYCETIN]
Staphylococcus aureus [1]
  Ratio: 240
Staphylococcus aureus [2]
  MIC: 240 µM (≈ 148 µg/mL)
Staphylococcus aureus [3]
  MIC: 1 µM (≈ 0.615 µg/mL)

## CC1(c2cccc3ccccc23)NC(=O)N(CCCCN)C1=O (configuration not stated)
Staphylococcus aureus [4]
  Activity: inactive
Staphylococcus aureus [2]
  MIC: > 1000 µM
Staphylococcus aureus [3]
  MIC: > 1000 µM
[5]
  inhibition: inactive

## Cc1onc(-c2ccccc2Cl)c1C(=O)N[C@@H]1C(=O)N2[C@@H]1SC(C)(C)[C@@H]2C(=O)O [CLOXACILLIN]
Staphylococcus aureus [2]
  MIC: 160 µM (≈ 69.7 µg/mL)
Staphylococcus aureus [3]
  MIC: 0.42 µM (≈ 0.183 µg/mL)

## COc1ccc(/C=C2\NC(=O)N(CC(O)CNCCCN3CCN(C)CC3)C2=O)cc1 (configuration not stated)
Staphylococcus aureus [6]
  Activity: inactive
Staphylococcus aureus [7]
  Activity: inactive
[8]
  inhibition: inactive
Staphylococcus aureus [4]
  Activity: inactive
Staphylococcus aureus [9]
  Activity: inactive
[10]
  fold change (FC): 2
Staphylococcus aureus [2]
  MIC: > 1000 µM
Staphylococcus aureus [3]
  MIC: > 1000 µM
[5]
  fold change (FC): 2
Staphylococcus aureus [11]
  Activity: inactive
[12]
  fold change (FC): 8
[13]
  fold change (FC): 2

## CC1(c2cccc3ccccc23)NC(=O)N(CCCCCN)C1=O (configuration not stated)
Staphylococcus aureus [4]
  Activity: inactive
Staphylococcus aureus [2]
  MIC: 1000 µM (≈ 325 µg/mL)
Staphylococcus aureus [3]
  MIC: > 1000 µM
[14]
  inhibition: inactive

## O=C1NC(N2CCNCC2)=N/C1=C\c1ccc(Cl)cc1
Staphylococcus aureus [4]
  Activity: inactive
[15]
  inhibition: inactive
Staphylococcus aureus [2]
  MIC: 500 µM (≈ 145 µg/mL)
Staphylococcus aureus [3]
  MIC: > 1000 µM

## O=C1NC(N2CCNCC2)=N/C1=C\c1ccc2ccccc2c1
Staphylococcus aureus [6]
  Activity: inactive
Staphylococcus aureus [7]
  Activity: inactive
[16]
  fold change (FC): 4
Staphylococcus aureus [1]
  Ratio: 2
[17]
  fold change (FC): 256
Staphylococcus aureus [9]
  Activity: inactive
[15]
  fold change (FC): 128
Staphylococcus aureus [2]
  MIC: 500 µM (≈ 153 µg/mL)
Staphylococcus aureus [3]
  MIC: 250 µM (≈ 76.6 µg/mL)
Staphylococcus aureus [18]
  fold change (FC): 2
[19]
  fold change (FC): 4
[20]
  inhibition: inactive
Staphylococcus aureus [11]
  Activity: inactive
